Results: PubChem BioAssay
The source made the active and inactive calls.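 Rule for the calls, unless noted: active = fluorescence slope higher than the sample average by over 3 SD (cut at about -0.22 in these data, passing the limit was not always enough); inactive = the rest.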

Key:
[1] = inhibitors of TNFa-induced NFkB p65 translocation, primary screen, imaging, HUVEC, MLSMR starter and 10KST1 sets (AID 438;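 active = inhibition above 20% together with a positive visual image hit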;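 note: compound added about 3h40 before a 20 min TNFalpha stimulation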;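 for inhibition: signal is the nuclear over cytoplasmic p65 intensity ratio per well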); conditions: HUVEC TNFa-induced p65 nuclear translocation; cell count: measured here: nuclei count (cytotoxicity indicator), at 2.08 µM; inhibition: at 2 µM, stronger effect = higher value, 0% TNFa-plus-vehicle, 100% no-TNFa wells
[2] = inhibitors of mutant huntingtin aggregation, primary screen, imaging, exon1htt(103Q)mCFP cells, high-content imaging (AID 483;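 active = visual image review flags a hit and inhibition of aggregation exceeds 20%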;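 note: compound exposure lasted 3 days before fixation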;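 for nuclei count: percent of the per-plate median nuclei count of sample wells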); conditions: exon1htt(103Q)mCFP cell line, aggregate imaging, at 2 µM; inhibition of aggregation: stronger effect = higher value; nuclei count: measured here: cell count, toxicity
[3] = inhibitors of E-selectin induction by TNFa, primary screen, imaging, HUVEC, immunofluorescence, MLSMR starter and 10KST1 sets (AID 487;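 active = visually confirmed hit in the image check and inhibition above 20%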;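 for inhibition: signal is fraction of cell area covered by stained E-selectin grains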;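 for nuclei count: 100% = median nuclei count of all wells on the same plate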); conditions: HUVEC TNFalpha-induced E-selectin immunofluorescence imaging, at 2 µM; inhibition: stronger effect = higher value; nuclei count: measured here: cell number, toxicity
[4] = biological target: Voltage-gated potassium channel subunit beta-2 (Rattus norvegicus) (UniProt P62483); test: KvBeta enzyme negative modulators, primary screen, biochemical, NADPH fluorescence (AID 622); conditions: recombinant KvBeta, 4-cyanobenzaldehyde reduction, at 10 µM, stronger effect = higher value;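 note: slope of raw intensity against log time taken from 70 to 1610 s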
[5] = biological target: Voltage-gated potassium channel subunit beta-2 (Rattus norvegicus) (UniProt P62483); test: KvBeta positive modulators, primary screen, biochemical, NADPH fluorescence (AID 623;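 active = NADPH fluorescence slope more negative than the mean of all samples by about 3 SD, 99.7% confidence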;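 note: fluorescence intensity change per second fitted from 20 to 320 s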); conditions: Recombinant KvBeta, NADPH fluorescence decrease slope, 10 min; at 10 µM; stronger effect = lower value
[6] = biological target: Alpha-2C adrenergic receptor (Homo sapiens) (UniProt P18825); test: modulators of alpha2C/GIRK thallium flux, primary screen, cell-based, HEK293 alpha2C/GIRK1/2 (AID 624;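 active = fluorescence slope after compound addition differing from the mean of all screened samples at 99.7% confidence, in either direction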;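 note: slope of fluorescence ratio to pre-addition baseline per second over 15 to 24 s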); conditions: thallium flux BTC fluorescence, at 10 µM, actives lie on both sides
[7] = inhibitors of larval lipid processing in zebrafish, primary screen, whole organism, PED6 fluorescence, gall bladder and intestine (AID 686;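 active = a full or partial loss of lipid-probe fluorescence in the fish gall bladder, intestine or both, judged by eye; inactive = no fluorescence loss, or compound toxic to the fish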;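 note: larvae 5 to 7 days old with five fish per well; signal comes from phospholipase A2 cleavage of quenched PED6 carried via bile; overnight exposure to compound and PED6 before scoring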); conditions: Zebrafish larvae PED6 lipid processing, fluorescence scoring; screened at 20 µM (by protocol)
Outline: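 system = live zebrafish larvae aged 5-7 days, whole organism | probe or stimulus = ingested quenched lipid PED6 at 100 nM | doses = 20 µM single dose | timing = overnight exposure | detection = fluorescence microscopy with visual scoring of gall bladder and intestine | read-out = visual per-well fluorescence inhibition score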

[8] = inhibitors of Sendai virus-induced IRF3 signaling, primary screen, TLR/RLR signaling modifier project, cell-based, Sendai virus stimulus, luciferase, 10K MLSCN set (AID 602276;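 active = inhibition at or above 50% at 10 µM; inactive = inhibition below 50%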;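 note: firefly luciferase from ISG56 promoter only with Renilla not read in this screen; 0% = Sendai virus plus DMSO and 100% = medium plus DMSO without virus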); conditions: HEK293 RL24 IRF3 luciferase reporter, at 10 µM, stronger effect = higher value
[9] = inhibitors of poly I:C-induced TLR3 signaling, primary screen, cell-based, poly I:C stimulus, luciferase, 10K MLSCN set (AID 602277;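 active = inhibition of the reporter signal at or above 50%; inactive = inhibition below 50%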); conditions: HEK293-TLR3 RL24 IRF3 luciferase reporter, at 10 µM, stronger effect = higher value

Sequence of Alpha-2C adrenergic receptor (Homo sapiens) (P18825 whole entry, looked up): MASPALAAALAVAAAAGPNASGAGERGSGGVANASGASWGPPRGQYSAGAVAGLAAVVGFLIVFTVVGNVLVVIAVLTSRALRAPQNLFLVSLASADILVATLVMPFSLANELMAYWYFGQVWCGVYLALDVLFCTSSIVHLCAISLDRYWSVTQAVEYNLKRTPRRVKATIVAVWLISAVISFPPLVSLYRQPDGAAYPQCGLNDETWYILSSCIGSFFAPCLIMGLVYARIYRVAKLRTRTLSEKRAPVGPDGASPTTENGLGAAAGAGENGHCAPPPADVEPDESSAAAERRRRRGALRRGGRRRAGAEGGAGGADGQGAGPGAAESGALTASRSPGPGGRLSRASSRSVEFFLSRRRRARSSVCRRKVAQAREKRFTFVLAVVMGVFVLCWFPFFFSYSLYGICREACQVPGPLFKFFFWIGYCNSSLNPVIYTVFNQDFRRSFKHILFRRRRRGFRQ
Sequence of Voltage-gated potassium channel subunit beta-2 (Rattus norvegicus) (P62483 whole entry, looked up): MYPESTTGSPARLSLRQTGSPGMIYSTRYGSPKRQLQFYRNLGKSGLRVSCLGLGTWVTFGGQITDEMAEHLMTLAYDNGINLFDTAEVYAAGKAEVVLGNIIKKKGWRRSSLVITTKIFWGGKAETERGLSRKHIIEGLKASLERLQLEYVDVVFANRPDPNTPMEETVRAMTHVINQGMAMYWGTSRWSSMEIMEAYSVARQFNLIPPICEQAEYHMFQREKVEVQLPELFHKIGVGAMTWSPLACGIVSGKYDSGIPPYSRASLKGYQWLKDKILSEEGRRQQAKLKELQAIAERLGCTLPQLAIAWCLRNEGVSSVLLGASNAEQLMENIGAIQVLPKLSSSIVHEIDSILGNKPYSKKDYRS

SMILES | cell count [1] | inhibition [1] | inhibition of aggregation [2] | nuclei count [2] [%] | inhibition [3] | nuclei count [3] [%] | fluorescence slope [4] | NADPH fluorescence slope [5] | slope [6] | outcome [7] | inhibition [8] | inhibition [9]
Cc1nc2cc(NC(=O)N3c4ccccc4CC3C)ccc2o1 (stereo unspecified) | 574 | -2.2% (inactive) | 7.4% (inactive) | 56.2 | -10.4% (inactive) | 96.8 | -0.394 (inactive) | -5.4e-05 (inactive) | 0.00476 (inactive) | inactive | 1.7% (inactive) | -4% (inactive)
CC1(C)C(c2cccs2)=[N+]([O-])C2(CCCCC/C2=N\O)N1O (stereo unspecified) | 423 | 0.5% (inactive) | 5.7% (inactive) | 91.7 | -97.1% (inactive) | 112 | -0.46 (inactive) | -4.9e-05 (inactive) | 0.00609 (inactive) | inactive | 15.7% (inactive) | 15.3% (inactive)
COC(=O)CSc1nnc(CSc2nc(C)cc(C)n2)n1Cc1ccco1 | 567 | 5.2% (inactive) | -0.5% (inactive) | 99.8 | -50.8% (inactive) | 135 | -0.404 (inactive) | -2.4e-05 (inactive) | 0.00459 (inactive) | inactive | 1.21% (inactive) | 3.66% (inactive)
CC(C)Cn1c2c(c(O)c(C(=O)Nc3ncccc3O)c1=O)CCCC2 | 576 | -5.9% (inactive) | 9.6% (inactive) | 99.1 | 26.1% (inactive) | 105 | -0.38 (inactive) | -6.5e-05 (inactive) | 0.00432 (inactive) | inactive | 8.02% (inactive) | 10.1% (inactive)
FC(F)(F)c1ccc(Sc2nnc(-c3cccs3)n2CC2CCCO2)nc1 (stereo unspecified) | 357 | -21.4% (inactive) | -3% (inactive) | 83.2 | -85.5% (inactive) | 104 | -0.424 (inactive) | -7.7e-06 (inactive) | 0.00449 (inactive) | inactive | 13.6% (inactive) | 6.99% (inactive)
O=C(CSc1nc2ccccc2[nH]1)N1CCCCC1 | 433 | 0.5% (inactive) | 16% (inactive) | 102 | 13.2% (inactive) | 99.3 | -0.435 (inactive) | -3.6e-05 (inactive) | 0.00459 (inactive) | inactive | -14.8% (inactive) | -73.7% (inactive)
CN(C)S(=O)(=O)c1ccc(S(=O)(=O)N(Cc2ccco2)Cc2ccccc2Cl)cc1 | 478 | 4% (inactive) | 0.8% (inactive) | 98.9 | -58.4% (inactive) | 99.8 | -0.523 (inactive) | 8.8e-06 (inactive) | 0.00696 (inactive) |  | 4.31% (inactive) | 53.4% (active)
Cc1nnc(SCc2nnc(-c3ccccc3Br)o2)n1-c1ccccc1 | 730 | 14.5% (inactive) | 38.5% (inactive) | 87.5 | -59.5% (inactive) | 93.8 | -0.455 (inactive) | -4e-05 (inactive) | 0.00597 (inactive) | inactive | 6.33% (inactive) | 8.93% (inactive)
CN(CC(=O)N1CCCCC1)S(=O)(=O)c1cccc2cccnc12 | 792 | 4.3% (inactive) | 9.7% (inactive) | 112 | -53.1% (inactive) | 124 | -0.531 (inactive) | -1e-05 (inactive) | 0.00551 (inactive) |  | 3.62% (inactive) | 25.4% (inactive)
CCCC(=O)n1nc(-c2ccc(OC)cc2)nc1N | 239 | -3.7% (inactive) | 17.1% (inactive) | 80 | -20.1% (inactive) | 77 | -0.483 (inactive) | -4.3e-05 (inactive) | 0.00574 (inactive) |  | 12.9% (inactive) | 14.6% (inactive)
c1ccc(-c2nc3ccccc3nc2-c2ccccn2)nc1 | 746 | -8.5% (inactive) | 4.8% (inactive) | 93.9 | -17.4% (inactive) | 118 | -0.491 (inactive) | -3.4e-05 (inactive) | 0.0056 (inactive) |  | 11.1% (inactive) | 14.2% (inactive)
Cn1c(=O)cc(SCC(=O)NCc2cccnc2)c2ccccc21 | 634 | 2.8% (inactive) | 3.4% (inactive) | 104 | -48.7% (inactive) | 110 | -0.31 (inactive) | -3.9e-05 (inactive) | 0.00505 (inactive) | inactive | 9.23% (inactive) | 9.63% (inactive)
CCOc1ccc(Cn2nnc(C(=O)Nc3ccc(OC)cc3OC)c2N)cc1 | 720 | -6.1% (inactive) | 7.2% (inactive) | 108 | -9.7% (inactive) | 106 | -0.49 (inactive) | -3.6e-05 (inactive) | 0.00559 (inactive) |  | -5.26% (inactive) | -8.45% (inactive)
C=CCSc1nnc(-c2ccc(Cl)cc2Cl)o1 | 400 | 0.2% (inactive) | 16.3% (inactive) | 84.8 | 14.7% (inactive) | 88.4 | -0.373 (inactive) | -5.2e-05 (inactive) | 0.00563 (inactive) | inactive | -1.24% (inactive) | -58.3% (inactive)
O=C(Nc1ccncc1)c1cc2ccccc2o1 | 165 | 2.1% (inactive) | 35.8% (inactive) | 101 | -106% (inactive) | 140 | -0.382 (inactive) | -4.4e-05 (inactive) | 0.00527 (inactive) | inactive; toxic | -36.5% (inactive) | -115% (inactive)
COc1ccccc1N(CC(=O)NC1CCCC1)C(=O)c1csnn1 | 723 | -1.7% (inactive) | 10.7% (inactive) | 109 | -49.4% (inactive) | 126 | -0.365 (inactive) | -2.7e-05 (inactive) | 0.00495 (inactive) | inactive | -0.44% (inactive) | 1.68% (inactive)
CCCNC(=O)c1cc(-c2ccco2)on1 | 389 | -3.9% (inactive) | -4.1% (inactive) | 88.7 | -11.4% (inactive) | 98.4 | -0.39 (inactive) | -4.2e-05 (inactive) | 0.0057 (inactive) | inactive | -19% (inactive) | -154% (inactive)
COc1cccc(CC(=O)Nn2c(C)nc3ccccc3c2=O)c1 | 375 | 10.5% (inactive) | -8.2% (inactive) | 102 | -2% (inactive) | 115 | -0.395 (inactive) | -6e-05 (inactive) | 0.00573 (inactive) | inactive | -2.22% (inactive) | 98% (active)
O=C(O)CCc1ccc(-c2cccs2)n1NC(=O)c1ccccc1Br | 338 | -5.2% (inactive) | 2.7% (inactive) | 94.1 | -46.9% (inactive) | 115 | -0.416 (inactive) | -5.2e-05 (inactive) | 0.0044 (inactive) | inactive | 19.5% (inactive) | 14.2% (inactive)
O=C(c1ncc[nH]1)c1ccccc1C(=O)N1CCOCC1 | 399 | 15.2% (inactive) | 27.9% (inactive) | 111 | -232% (inactive) | 116 | -0.515 (inactive) | -0.000166 (inactive) | 0.00482 (inactive) |  | -6.47% (inactive) | 4.36% (inactive)
COc1cc(C(=O)OCc2cc3ccccc3[nH]c2=O)cc(OC)c1OC | 833 | -3.9% (inactive) | -3.9% (inactive) | 99.3 | -38.9% (inactive) | 102 | -0.356 (inactive) | -4.1e-05 (inactive) | 0.00585 (inactive) | inactive | 17.4% (inactive) | 18.2% (inactive)
CC1(C)Cc2c(sc3c2c(=N)n(Cc2ccco2)c(=O)n3Cc2ccccc2)CO1 | 790 | -10.7% (inactive) | 12% (inactive) | 101 | -27.8% (inactive) | 112 | -0.587 (inactive) | 2.3e-06 (inactive) | 0.0065 (inactive) |  | 13.1% (inactive) | 23.7% (inactive)
CCCCc1c(O)nc(SCC(=O)Nc2ccc3c(c2)CCC3)[nH]c1=O | 569 | -18.3% (inactive) | -3% (inactive) | 75.8 | -5.9% (inactive) | 87.2 | -0.368 (inactive) | -6.1e-05 (inactive) | 0.00495 (inactive) | inactive | 10.6% (inactive) | 7.8% (inactive)
O=C(c1ccc(S(=O)(=O)N2CCC(c3nc4ccccc4s3)CC2)cc1)N1CCOCC1 | 689 | -2.9% (inactive) | -25% (inactive) | 109 | -80.2% (inactive) | 116 | -0.392 (inactive) | -9.6e-07 (inactive) | 0.00693 (inactive) | inactive | -8.58% (inactive) | 3.6% (inactive)
CC1(C)CC2CC(C)(CN2S(=O)(=O)c2ccc(N)cc2)C1 (stereo unspecified) | 613 | -9.2% (inactive) | 30.3% (inactive) | 79.8 | 65.6% (inactive) | 60.2 | -0.374 (inactive) | -6.2e-05 (inactive) | 0.00585 (inactive) | inactive | 10.2% (inactive) | 18.5% (inactive)
O=C(NCC1COc2ccccc2O1)c1ccc(NC(=O)c2ccco2)cc1 (stereo unspecified) | 752 | -3.6% (inactive) | 22.7% (inactive) | 106 | -120% (inactive) | 120 | -0.435 (inactive) | -2.6e-05 (inactive) | 0.00329 (inactive) |  | 7.34% (inactive) | 20% (inactive)
CN(C)C(=O)CN(C)S(=O)(=O)c1ccc(Cl)cc1 | 447 | 8.7% (inactive) | 10.6% (inactive) | 93.2 | -2.4% (inactive) | 113 | -0.416 (inactive) | -1.2e-05 (inactive) | 0.00557 (inactive) | inactive | 7.26% (inactive) | 6.1% (inactive)
